For 24 compounds, Activity and EC50 results are on record in ChEMBL document CHEMBL3739258, “Click-based synthesis of bromotyrosine alkaloid analogs as potential anti-biofilm leads for SAR studies” (Bioorg Med Chem Lett, 2015).

Data set [1] relates to Pseudoalteromonas lipolytica. In words: Antibiofilm activity against Pseudoalteromonas lipolytica TC8 assessed as microbial adhesion at 200 uM after 15 hrs by Syto61 based-fluorescence analysis relative to control. It counts as functional. The gist of the method:
(§1)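 Cells grown in VNSS at 20 °C to stationary phase, centrifuged, and resuspended in sterile artificial seawater to OD600 0.2–0.4. Suspension incubated with compound at 200 µM in triplicate for 15 h at 20 °C. Loose cells removed with three washes in 36 g/L NaCl. Attached cells stained 10 min at room temperature with 40 µmol/L Syto 61, then washed and the stain solubilised. Fluorescence read at ex 615/em 670 nm against untreated adhesion-control wells.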

The subject of data set [2] is Paracoccus sp. In words: Antibiofilm activity against Paracoccus sp. 4M6 assessed as microbial adhesion at 200 uM after 15 hrs by Syto61 based-fluorescence analysis relative to control. It counts as functional. The gist of the method: as §1
Data set [3] relates to Pseudoalteromonas ulvae. In words: Antibiofilm activity against Pseudoalteromonas ulvae TC14 assessed as microbial adhesion at 200 uM after 15 hrs by Syto61 based-fluorescence analysis relative to control. It is filed as functional. The gist of the method:
as §1

The test system of data set [4] is Paracoccus sp. The experiment in a line: Antibiofilm activity against Paracoccus sp. 4M6 assessed as reduction in adhesion after 15 hrs by Syto61 based-fluorescence analysis relative to control. The note with it: Paracoccus sp. (in: a-proteobacteria), 4M6, 15 h. It is filed as functional. The gist of the method: (§2)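 Adhesion assay: cells from a 20 °C VNSS stationary-phase culture were resuspended in artificial seawater (OD600 0.2–0.4). They were exposed to a range of compound concentrations in triplicate for 15 h at 20 °C, then washed with 36 g/L NaCl and stained 10 min with 40 µmol/L Syto 61. Fluorescence was read at ex 615/em 670 nm relative to bacteria-only controls. EC50 came from dose-response curve fitting.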

The nature of data set [5]: Toxicity in Paracoccus sp. 4M6 assessed as effect on viability at 100 uM after 6 hrs by resazurin-staining assay relative to control. The gist of the method:
(§3)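 Strains grown in VNSS at 20 °C. Bacterial suspension added to VNSS wells containing compound at 100 µM, triplicate, with solvent and untreated controls. OD600 followed hourly for 6 h. Resazurin was then added and fluorescence read after 2 h. Percent viability was calculated as in the Syto 61 adhesion assay.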
A general note: The colour change of resazurin is a common sign of viable cells or microbes.

Data set [6] in a line: Toxicity in Paracoccus sp. 4M6 assessed as growth inhibition at 100 uM after 15 hrs by Syto61 based-fluorescence analysis relative to control.
Data set [7] concerns Pseudoalteromonas lipolytica. In words: Antibiofilm activity against Pseudoalteromonas lipolytica TC8 assessed as reduction in adhesion after 15 hrs by Syto61 based-fluorescence analysis relative to control. It is filed as functional. The settings on record: TC8, 15 h. The gist of the method: as §2
Data set [8] deals with Pseudoalteromonas ulvae. In words: Antibiofilm activity against Pseudoalteromonas ulvae TC14 assessed as reduction in adhesion after 15 hrs by Syto61 based-fluorescence analysis relative to control. It is filed as functional. The settings on record: TC14, 15 h. The gist of the method:
as §2

A short description of data set [9]: Toxicity in Pseudoalteromonas lipolytica TC8 assessed as growth inhibition at 100 uM after 15 hrs by Syto61 based-fluorescence analysis relative to control.
Data set [10] can be described thus: Toxicity in Pseudoalteromonas lipolytica TC8 assessed as effect on viability at 100 uM after 6 hrs by resazurin-staining assay relative to control. The gist of the method: as §3
Data set [11] can be described thus: Toxicity in Pseudoalteromonas ulvae TC14 assessed as effect on viability at 100 uM after 6 hrs by resazurin-staining assay relative to control. The gist of the method: as §3
The nature of data set [12]: Toxicity in Pseudoalteromonas ulvae TC14 assessed as growth inhibition at 100 uM after 15 hrs by Syto61 based-fluorescence analysis relative to control.

Turning to `COc1ccc(Cn2cc(C(=O)NCCCCNC(=N)N)nn2)cc1Br.O=C(O)C(F)(F)F`, the Activity (in data set [1]; in the data set on Paracoccus sp. [2]; in the data set with Pseudoalteromonas ulvae [3]) was over 75% in each case.

As for `COc1ccc(CCn2cc(C(=O)NCCCNC(=N)N)nn2)cc1Br.O=C(O)C(F)(F)F`, the Activity (in data set [1]; in the data set on Paracoccus sp. [2]; with Pseudoalteromonas ulvae [3]) was over 75% in each case.

Regarding `COc1ccc(CCn2cc(C(=O)NCCCN)nn2)cc1Br.O=C(O)C(F)(F)F`, the Activity (in data set [1]; in the data set with Paracoccus sp. [2]; with Pseudoalteromonas ulvae [3]) was over 75% throughout.

With `CC1(C)S[C@@H]2[C@H](NC(=O)[C@H](N)c3ccccc3)C(=O)N2[C@H]1C(=O)O` [AMPICILLIN], the EC50 – broadly, the concentration giving half of the maximal effect – amounted to 144 µM with Paracoccus sp. [4], 17.9 µM in data set [7] and 9.3 µM with Pseudoalteromonas ulvae [8]. The Activity result in [5] is recorded as “Toxic”; in data set [1], 8.9%; in [6] it was “Toxic”; in the data set with Paracoccus sp. [2] it was 33.9%; with Pseudoalteromonas ulvae [3], 4.9%; in data set [9], “Toxic”. The Activity entry in data set [10] and in data set [11] was “Toxic” each time.

For the compound `O=C(NCCc1cc(Br)c(O)c(Br)c1)c1cn(CCc2cc(Br)c(O)c(Br)c2)nn1`, the EC50 with Paracoccus sp. [4] stood at 83.2 µM; in data set [7] it was 96 µM; in the data set with Pseudoalteromonas ulvae [8], 26.6 µM. The Activity entry in [5] is listed as “Non-toxic”; in [1], 40.32%; in [6], “Non-toxic”; in the data set on Paracoccus sp. [2], 38.7%; in the data set with Pseudoalteromonas ulvae [3], 29.3%; in data set [9], “Non-toxic”. In addition, the Activity result in data set [10] and in [11] was “Non-toxic” in each case.

Regarding `COc1ccc(CCn2cc(C(=O)NCCNC(=N)N)nn2)cc1Br.O=C(O)C(F)(F)F`, the Activity (in data set [1]; in the data set on Paracoccus sp. [2]; in the data set on Pseudoalteromonas ulvae [3]) was over 75% throughout.

`COc1ccc(Cn2cc(C(=O)NCCN)nn2)cc1Br.O=C(O)C(F)(F)F`: the Activity (in [1]; in the data set with Paracoccus sp. [2]; with Pseudoalteromonas ulvae [3]) was over 75% throughout.

As to `COc1ccc(CCn2cc(C(=O)NCCN)nn2)cc1Br.O=C(O)C(F)(F)F`, the Activity (in [1]; in the data set on Paracoccus sp. [2]; in the data set on Pseudoalteromonas ulvae [3]) was over 75% in each case.

In the case of `COc1ccc(Cn2cc(C(=O)NCCc3cnc[nH]3)nn2)cc1Br`, the Activity (in [1]; with Paracoccus sp. [2]; in the data set with Pseudoalteromonas ulvae [3]) was over 75% in each case.

Turning to `COc1ccc(CCn2cc(C(=O)NCCc3cc(Br)c(O)c(Br)c3)nn2)cc1Br`, the EC50 was 40.7 µM in the data set on Paracoccus sp. [4], 67.8 µM in data set [7] and 8.8 µM in the data set with Pseudoalteromonas ulvae [8]. The Activity result was “Non-toxic” in [5]; 29.7% in data set [1]; “Non-toxic” in data set [6]; 28.8% with Paracoccus sp. [2]; 5.9% in the data set with Pseudoalteromonas ulvae [3]; “Non-toxic” in [9]. Besides, the Activity entry in data set [10] is reported as “Non-toxic”; in data set [12], “Toxic”; in [11], “Non-toxic”.

For `COc1ccc(Cn2cc(C(=O)NCCNC(=N)N)nn2)cc1Br.O=C(O)C(F)(F)F`, the Activity (in data set [1]; with Paracoccus sp. [2]; in the data set with Pseudoalteromonas ulvae [3]) was over 75% each time.

Take `COc1ccc(CCn2cc(C(=O)NCCc3cnc[nH]3)nn2)cc1Br`: the Activity (in data set [1]; with Paracoccus sp. [2]; in the data set with Pseudoalteromonas ulvae [3]) was over 75% in each case.

As to `COc1ccc(CCn2cc(C(=O)NCCCCNC(=N)N)nn2)cc1Br.O=C(O)C(F)(F)F`, the Activity (in [1]; in the data set on Paracoccus sp. [2]; in the data set on Pseudoalteromonas ulvae [3]) was over 75% each time.

Consider `COc1ccc(CCn2cc(C(=O)NCCc3ccc(O)cc3)nn2)cc1Br`, for which the EC50 in the data set with Paracoccus sp. [4] stood at 72.9 µM; in data set [7] it was 104 µM; in the data set on Pseudoalteromonas ulvae [8], 32.6 µM. Besides, the Activity entry is given as “Non-toxic” in data set [5]; 35% in data set [1]; “Non-toxic” in data set [6]; 28.2% with Paracoccus sp. [2]; 18.7% in the data set with Pseudoalteromonas ulvae [3]; “Non-toxic” in data set [9]. For the same compound, the Activity result in data set [10] and in data set [11] was “Non-toxic” each time.

`O=C(NCCc1ccc(O)cc1)c1cn(CCc2ccc(O)c(Br)c2)nn1`: the figures for the EC50 (in the data set with Paracoccus sp. [4]; in [7]; in the data set with Pseudoalteromonas ulvae [8]) were 156 µM, 113 µM and 69.3 µM, respectively. The Activity entry in data set [5] is listed as “Non-toxic”; in data set [1] it was 35%; in [6], “Non-toxic”; in the data set on Paracoccus sp. [2] it was 43.4%; with Pseudoalteromonas ulvae [3], 31.4%; in data set [9], “Non-toxic”. The Activity entry in data set [10] and in data set [11] was “Non-toxic” in each case.

With `O=C(NCCc1ccc(O)cc1)c1cn(CCc2ccc(O)cc2)nn1`, the EC50 in the data set on Paracoccus sp. [4] came out at 196 µM; in [7], 170 µM; in the data set with Pseudoalteromonas ulvae [8], 72.9 µM. Moreover, the Activity entry in data set [5] was “Non-toxic”; in data set [1], 43%; in data set [6], “Non-toxic”; with Paracoccus sp. [2], 44.5%; with Pseudoalteromonas ulvae [3] it was 16%; in data set [9], “Non-toxic”. The Activity result in data set [10] and in [11] was “Non-toxic” each time.

Take `COc1ccc(Cn2cc(C(=O)NCCCN)nn2)cc1Br.O=C(O)C(F)(F)F`: the Activity (in data set [1]; with Paracoccus sp. [2]; in the data set with Pseudoalteromonas ulvae [3]) was over 75% in each case.

On to `COc1ccc(Cn2cc(C(=O)NCCCCN)nn2)cc1Br.O=C(O)C(F)(F)F`, for which the Activity (in [1]; in the data set with Paracoccus sp. [2]; with Pseudoalteromonas ulvae [3]) was over 75% in each case.

Regarding `COc1ccc(CCn2cc(C(=O)NCCCCN)nn2)cc1Br.O=C(O)C(F)(F)F`, the Activity (in data set [1]; in the data set with Paracoccus sp. [2]; with Pseudoalteromonas ulvae [3]) was over 75% throughout.

As to `O=C(NCCc1cnc[nH]1)c1cn(CCc2ccc(O)cc2)nn1`, the Activity (in data set [1]; in the data set with Paracoccus sp. [2]; in the data set on Pseudoalteromonas ulvae [3]) was over 75% each time.

Take `COc1ccc(Cn2cc(C(=O)NCCc3ccc(O)cc3)nn2)cc1Br`: the results for the EC50 (in the data set with Paracoccus sp. [4]; in data set [7]; in the data set with Pseudoalteromonas ulvae [8]) were 97.3 µM, 134 µM and 40 µM, respectively. The Activity entry in data set [5] was “Non-toxic”; in data set [1] it was 38.3%; in [6], “Non-toxic”; in the data set on Paracoccus sp. [2], 31.2%; with Pseudoalteromonas ulvae [3] it was 20.7%; in data set [9], “Non-toxic”. Moreover, the Activity entry in data set [10] and in data set [11] was “Non-toxic” throughout.

Consider `COc1ccc(Cn2cc(C(=O)NCCc3cc(Br)c(O)c(Br)c3)nn2)cc1Br`, for which the EC50 amounted to 84 µM with Paracoccus sp. [4], 124 µM in [7] and 40.2 µM in the data set with Pseudoalteromonas ulvae [8]. Also, the Activity entry is “Non-toxic” in data set [5]; 40% in data set [1]; “Non-toxic” in [6]; 37.9% with Paracoccus sp. [2]; 23.3% with Pseudoalteromonas ulvae [3]; “Non-toxic” in data set [9]. The Activity entry in data set [10] and in data set [11] was “Non-toxic” in each case.

As to `COc1ccc(Cn2cc(C(=O)NCCCNC(=N)N)nn2)cc1Br.O=C(O)C(F)(F)F`, the Activity (in [1]; in the data set with Paracoccus sp. [2]; with Pseudoalteromonas ulvae [3]) was over 75% in each case.

As to `O=C(NCCc1cnc[nH]1)c1cn(CCc2ccc(O)c(Br)c2)nn1`, the Activity (in data set [1]; with Paracoccus sp. [2]; with Pseudoalteromonas ulvae [3]) was over 75% each time.
